Values after ≈ are worked out from the molar mass of the structure shown.
Columns and labels:
[1] = system: Mycobacterium tuberculosis; test: Antimycobacterial activity against Mycobacterium tuberculosis H37Rv ATCC 27294 after 28 days by agar dilution method; format: functional; conditions: H37Rv ATCC 27294, 672 h
Method in brief: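 Agar dilution on Middlebrook 7H11 agar tubes with OADC, drug 50 to 0.78 µg/mL, in duplicate. Inoculum from fresh slants adjusted to 1 mg/mL wet weight in 0.05% Tween 80 saline, diluted 10^-2 (~10^7 cfu/mL); 5 µL spotted. Incubated 37 °C, MIC read after 28 days.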

Pantothenate synthetase = target: T1, Pantothenate synthetase (Mycobacterium tuberculosis, UniProt P9WIL5); test: Inhibition of Mycobacterium tuberculosis pantothenate synthetase expressed in Escherichia coli BL21 (DE3)
T1 sequence (P9WIL5 whole entry): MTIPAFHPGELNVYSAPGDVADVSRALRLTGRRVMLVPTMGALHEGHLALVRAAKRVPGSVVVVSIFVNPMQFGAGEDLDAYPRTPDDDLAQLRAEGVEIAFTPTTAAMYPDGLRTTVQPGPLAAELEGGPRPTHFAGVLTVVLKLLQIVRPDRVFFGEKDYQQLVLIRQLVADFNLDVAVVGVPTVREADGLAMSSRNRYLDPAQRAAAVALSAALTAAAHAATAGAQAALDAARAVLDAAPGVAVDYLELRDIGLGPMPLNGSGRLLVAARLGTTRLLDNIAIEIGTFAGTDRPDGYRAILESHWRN
Method in brief: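 panC (Rv3602c) cloned into E. coli BL21(DE3). Coupled assay: reagent mix of NADH, pantoic acid, β-alanine, ATP, phosphoenolpyruvate, MgCl2, myokinase, pyruvate kinase, lactate dehydrogenase; reaction started with PS; A340 read every 12 s for 120 s.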

[2] = Cytotoxicity against mouse RAW264.7 cells at 50 uM after 72 hrs by MTT assay; format: cell-based; conditions: read-out: INH
[3] = target: T2, Pantothenate synthetase (Mycobacterium tuberculosis) (UniProt P9WIL5); test: Binding affinity to Mycobacterium tuberculosis pantothenate synthetase expressed in Escherichia coli BL21 (DE3) assessed as increase in thermal stability
T2 sequence (whole entry): T1 sequence (P9WIL5 whole entry)
Method in brief: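 Differential scanning fluorimetry: protein–ligand complexes heated from 25 °C to 95 °C in 0.1 °C steps with SYPRO Orange dye; melting temperature shift relative to native protein recorded.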

SMILES | MIC [1] [µM] | IC50 (Pantothenate synthetase) [µM] | cytotoxicity at 72 h, 50 µM [2] [%] | Tm [3] [°C]
COc1ccc(S(=O)(=O)N2CCc3c(sc(NC(=O)c4ccc([N+](=O)[O-])o4)c3C(N)=O)C2)cc1 | 24.6 (≈ 12.5 µg/mL) | 20.3 | 19.4 | 
NC(=O)c1c(NC(=O)c2ccc([N+](=O)[O-])o2)sc2c1CCN(S(=O)(=O)c1ccc([N+](=O)[O-])cc1)C2 | 47.9 (≈ 25 µg/mL) | > 25 |  | 
CC(=O)N1CCc2c(sc(NC(=O)c3cccs3)c2C(N)=O)C1 | 9.15 (≈ 3.2 µg/mL) | > 25 |  | 
NC(=O)c1c(NC(=O)c2ccc([N+](=O)[O-])s2)sc2c1CCN(C(=O)Nc1ccc(Cl)cc1)C2 | 12.3 (≈ 6.23 µg/mL) | 10.2 | 24.4 | 
CC(=O)c1ccc(S(=O)(=O)N2CCc3c(sc(NC(=O)c4ccc([N+](=O)[O-])o4)c3C(N)=O)C2)cc1 | 48.2 (≈ 25 µg/mL) | > 25 |  | 
NC(=O)c1c(NC(=O)c2ccc([N+](=O)[O-])o2)sc2c1CCN(C(=O)NCc1ccccc1)C2 | 26.6 (≈ 12.5 µg/mL) | 14.1 | 24.3 | 
NC(=O)c1c(NC(=O)c2ccc([N+](=O)[O-])s2)sc2c1CCN(S(=O)(=O)c1ccc(F)cc1)C2 | 12.2 (≈ 6.24 µg/mL) | 11.7 | 30.2 | 
COc1ccc(NC(=O)N2CCc3c(sc(NC(=O)c4ccc([N+](=O)[O-])o4)c3C(N)=O)C2)cc1 | 53.2 (≈ 25.8 µg/mL) | 15.1 |  | 
NC(=O)c1c(NC(=O)c2ccc([N+](=O)[O-])s2)sc2c1CCN(C(=S)Nc1ccc(F)cc1)C2 | 12.3 (≈ 6.24 µg/mL) | 10.2 | 26.8 | 
COc1ccc(NC(=O)N2CCc3c(sc(NC(=O)c4ccc([N+](=O)[O-])s4)c3C(N)=O)C2)cc1 | 24.9 (≈ 12.5 µg/mL) | 14.5 | 20.9 | 
NC(=O)c1c(NC(=O)c2ccc([N+](=O)[O-])o2)sc2c1CCN(C(=S)Nc1ccc([N+](=O)[O-])cc1)C2 | 24.2 (≈ 12.5 µg/mL) | 18.7 | 28.2 | 
CC(=O)c1ccc(S(=O)(=O)N2CCc3c(sc(NC(=O)c4ccc([N+](=O)[O-])s4)c3C(N)=O)C2)cc1 | 46.7 (≈ 25 µg/mL) | > 25 |  | 
NC(=O)c1c(NC(=O)c2ccc([N+](=O)[O-])s2)sc2c1CCN(S(=O)(=O)c1ccc(Br)cc1)C2 | 21.9 (≈ 12.5 µg/mL) | 14.2 | 26.8 | 
NC(=O)c1c(NC(=O)c2ccc([N+](=O)[O-])s2)sc2c1CCN(C(=S)Nc1ccc(Cl)cc1)C2 | 11.9 (≈ 6.24 µg/mL) | 6.28 | 21.4 | 
NC(=O)c1c(NC(=O)c2ccc([N+](=O)[O-])o2)sc2c1CCN(C(=S)Nc1ccc(Cl)cc1)C2 | 24.7 (≈ 12.5 µg/mL) | 19.2 | 24.7 | 
NC(=O)c1c(NC(=O)c2ccc([N+](=O)[O-])s2)sc2c1CCN(C(=S)Nc1ccc([N+](=O)[O-])cc1)C2 | 11.7 (≈ 6.24 µg/mL) | 9.11 | 28.6 | 
NC(=O)c1c(NC(=O)c2ccc([N+](=O)[O-])o2)sc2c1CCN(C(=O)Nc1ccc([N+](=O)[O-])cc1)C2 | 24.9 (≈ 12.5 µg/mL) | 19.8 | 36.1 | 
NC(=O)c1c(NC(=O)c2ccc([N+](=O)[O-])s2)sc2c1CCN(C(=O)NCc1ccccc1)C2 | 25.7 (≈ 12.5 µg/mL) | 18.2 | 26.1 | 
COc1ccc(S(=O)(=O)N2CCc3c(sc(NC(=O)c4ccc([N+](=O)[O-])s4)c3C(N)=O)C2)cc1 | 23.9 (≈ 12.5 µg/mL) | 19 | 24.5 | 
NC(=O)c1c(NC(=O)c2ccc([N+](=O)[O-])o2)sc2c1CCN(S(=O)(=O)c1ccc(Br)cc1)C2 | 45 (≈ 25 µg/mL) | > 25 |  | 
NNC(=O)c1ccncc1 [ISONIAZID] | 0.72 (≈ 0.0987 µg/mL) | > 25 |  | 
NC(=O)c1c(NC(=O)c2ccc([N+](=O)[O-])s2)sc2c1CCN(C(=O)Nc1ccc([N+](=O)[O-])cc1)C2 | 12.1 (≈ 6.24 µg/mL) | 9.68 | 33.6 | 
NC(=O)c1c(NC(=O)c2ccc([N+](=O)[O-])s2)sc2c1CCN(C(=S)NCc1ccccc1)C2 | 19.9 (≈ 9.99 µg/mL) | 13.2 | 22.2 | 
NC(=O)c1c(NC(=O)c2ccc([N+](=O)[O-])o2)sc2c1CCN(C(=O)Nc1ccc(Cl)cc1)C2 | 51 (≈ 25 µg/mL) | > 25 |  | 
CC[C@@H](CO)NCCN[C@@H](CC)CO [ETHAMBUTOL] | 7.64 (≈ 1.56 µg/mL) | > 25 |  | 
NC(=O)c1c(NC(=O)c2ccc([N+](=O)[O-])s2)sc2c1CCN(S(=O)(=O)c1ccc([N+](=O)[O-])cc1)C2 | 9.28 (≈ 4.99 µg/mL) | 5.87 | 29.2 | 50.4
NC(=O)c1c(NC(=O)c2ccc([N+](=O)[O-])o2)sc2c1CCN(S(=O)(=O)c1ccc(F)cc1)C2 | 25.2 (≈ 12.5 µg/mL) | 17.6 | 22.1 | 
NC(=O)c1c(NC(=O)c2ccc([N+](=O)[O-])o2)sc2c1CCN(C(=S)NCc1ccccc1)C2 | 26.5 (≈ 12.9 µg/mL) | 17 | 18.1 | 
NC(=O)c1c(NC(=O)c2ccc([N+](=O)[O-])o2)sc2c1CCN(C(=S)Nc1ccc(F)cc1)C2 | 25.5 (≈ 12.5 µg/mL) | 20.9 | 28.1 | 

— ChEMBL document CHEMBL3120119, “Development of novel tetrahydrothieno[2,3-c]pyridine-3-carboxamide based Mycobacterium tuberculosis pantothenate synthetase inhibitors: molecular hybridization from known antimycobacterial leads” (Bioorg Med Chem, 2014)
